Assay results: ChEMBL document CHEMBL2331492, “Synthesis and biological evaluation of new cytotoxic indazolo[4,3-gh]isoquinolinone derivatives” (Bioorg Med Chem Lett, 2013)
Active and inactive are the calls of the source. The rule behind the calls is not given here.

How the values were obtained:
[1] = Antiproliferative activity against human RKOp27IND cells after 48 hrs; assay type: functional, cell-based
Summary of the method: (§1)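 Cells seeded in supplier-recommended growth medium at line-adapted densities (linear signal range), grown 24 h at 37 °C/5% CO2, then exposed to compound; highest concentration 3.16 μM. After 45 h, resazurin (0.2 mg/mL in DPBS) added for 3 h; fluorescence at 590 nm read at 48 h. % efficacy vs untreated cells and cell-free blanks; EC50 by nonlinear regression from at least two independent assays.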

NCI-H460 [2] = experiment: Antiproliferative activity against human NCI-H460 cells after 48 hrs; assay type: functional, cell-based; conditions: NCI-H460, 48 h; summary of the method: as §1
SK-OV-3 [3] = experiment: Antiproliferative activity against human SKOV3 cells after 48 hrs; assay type: functional, cell-based; conditions: SK-OV-3, 48 h; summary of the method: as §1
DNA = experiment: Binding affinity to calf thymus DNA up to 5 mM; assay type: nucleic-acid assay; conditions: Bos taurus
Summary of the method: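 UV-vis absorbance shift assay. Stocks of up to 5 mM were made in 5% DMSO or methanol. They were diluted in pH 7 phosphate buffer (5 mM NaH2PO4, 5 mM Na2HPO4, 70 mM NaCl) to give a maximum absorbance of about 1–2. Spectra were taken from 230–600 nm with and without 2 mg/ml calf thymus DNA, and peak shifts were compared.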

[4] = Antiproliferative activity against human RKOp27 cells after 48 hrs; assay type: functional, cell-based; conditions: RKOp27, 48 h; summary of the method: as §1
[5] = Antiproliferative activity against human KB/HeLa cells after 48 hrs; assay type: functional, cell-based; summary of the method: as §1
SF-268 [6] = experiment: Antiproliferative activity against human SF268 cells after 48 hrs; assay type: functional, cell-based; conditions: SF-268, 48 h; summary of the method: as §1
[7] = Antiproliferative activity against human KB/HeLa cells at 3.16 uM after 48 hrs; assay type: functional
Summary of the method: (§2)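 Cells were seeded in the supplier-recommended medium and grown 24 h at 37 °C/5% CO2 before compound addition. Resazurin (0.2 mg/mL in DPBS) was added after 45 h, and fluorescence at 590 nm was read at 48 h total. % inhibition at the highest concentration (3.16 μM) was scored against untreated cells and cell-free blanks on each plate. Data came from at least two independent assays.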

SF-268 [8] = experiment: Antiproliferative activity against human SF268 cells at 3.16 uM after 48 hrs; assay type: functional; conditions: SF-268, 48 h; summary of the method: as §2
SK-OV-3 [9] = experiment: Antiproliferative activity against human SKOV3 cells at 3.16 uM after 48 hrs; assay type: functional; conditions: SK-OV-3, 48 h; summary of the method: as §2
[10] = Antiproliferative activity against human RKOp27 cells at 3.16 uM after 48 hrs; assay type: functional; conditions: RKOp27, 48 h; summary of the method: as §2
NCI-H460 [11] = experiment: Antiproliferative activity against human NCI-H460 cells at 3.16 uM after 48 hrs; assay type: functional; conditions: NCI-H460, 48 h; summary of the method: as §2
[12] = Antiproliferative activity against human RKOp27IND cells at 3.16 uM after 48 hrs; assay type: functional; summary of the method: as §2
[13] = Cell cycle arrest in human KB/HeLa cells assessed as accumulation at S phase up to 11 uM after 24 hrs by flow cytometry analysis; assay type: functional, cell-based
Summary of the method: (§3)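 Exponentially dividing KB/HeLa cells (ATCC CCL17) were exposed at 37 °C to a range of compound concentrations and compared with untreated controls. Cells were prepared with the CycleTEST PLUS kit. DNA content was measured by flow cytometry (FACSCalibur), and phase distribution was derived with cell cycle analysis software.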

[14] = Cell cycle arrest in human KB/HeLa cells assessed as accumulation at S phase at < 6 uM after 24 hrs by flow cytometry analysis; assay type: functional, cell-based; summary of the method: as §3
[15] = Cell cycle arrest in human KB/HeLa cells assessed as accumulation at S phase at < 4 uM after 24 hrs by flow cytometry analysis; assay type: functional, cell-based; summary of the method: as §3
[16] = Cell cycle arrest in human KB/HeLa cells assessed as accumulation at S phase at < 7 uM after 24 hrs by flow cytometry analysis; assay type: functional, cell-based; summary of the method: as §3

| Compound | EC50 (NCI-H460 [2]) [nM] | EC50 (SK-OV-3 [3]) [nM] | EC50 [1] [nM] | Activity (DNA) | EC50 [4] [nM] | EC50 [5] [nM] | EC50 (SF-268 [6]) [nM] | also measured |
| --- | --- | --- | --- | --- | --- | --- | --- | --- |
| CN(C)CCn1nc2c3c(c(NCCOS(C)(=O)=O)ccc31)C(=O)c1ccncc1-2 | 250 | 550 | 1830 |  | 170 | 150 | 390 |  |
| CN(C)CCn1nc2c3c(c(NCCCCCCc4ccc(N(CCCl)CCCl)cc4)ccc31)C(=O)c1ccncc1-2 |  |  |  |  |  |  |  | inhibition at 3.16 µM [7]: < 30%; inhibition at 3.16 µM (SF-268 [8]): < 30%; inhibition at 3.16 µM (SK-OV-3 [9]): < 30%; inhibition at 3.16 µM [10]: < 30%; inhibition at 3.16 µM (NCI-H460 [11]): < 30%; inhibition at 3.16 µM [12]: < 30% |
| CN(C)CCn1nc2c3c(c(NCCC#CCCN4CC4)ccc31)C(=O)c1ccncc1-2 | 60 | 310 | 350 | Active | 70 | 140 | 240 | Activity [13]: inactive |
| CSCCCNc1ccc2c3c(nn2CCN(C)C)-c2cnccc2C(=O)c13 | 680 | 1360 | 4760 |  | 2940 |  |  |  |
| CN(C)CCn1nc2c3c(c(NCC/C=C\CCN4CC4)ccc31)C(=O)c1ccncc1-2 | 590 | 1770 | 1200 |  | 290 | 430 | 1710 | Activity [14]: Active |
| O=C1c2c(O)ccc(O)c2C(=O)c2c(NCCNCCO)ccc(NCCNCCO)c21 [MITOXANTRONE] | 120 | 120 | 760 | Active | 90 | 360 | 320 |  |
| CN(C)CCn1nc2c3c(c(NCCc4cccs4)ccc31)C(=O)c1ccncc1-2 | 1470 | 3220 | 4840 |  | 3120 |  |  |  |
| CN(C)CCn1nc2c3c(c(NCCCCc4ccc(N(CCCl)CCCl)cc4)ccc31)C(=O)c1ccncc1-2 | 3760 |  | 1630 |  | 1190 | 2470 | 4170 | inhibition at 3.16 µM (SK-OV-3 [9]): < 30% |
| c1ccc2nc3ccccc3cc2c1 |  |  |  | Active |  |  |  |  |
| CN(C)CCn1nc2c3c(c(NCCCCCCN4CC4)ccc31)C(=O)c1ccncc1-2 | 200 | 770 | 1280 | Active | 130 | 340 | 760 | Activity [15]: Active |
| CN(C)CCn1nc2c3c(c(NCCCCN4CC4)ccc31)C(=O)c1ccncc1-2 | 70 | 530 | 1020 | Active | 1000 | 80 | 420 |  |
| CN(C)CCn1nc2c3c(c(NCCN4CC4)ccc31)C(=O)c1ccncc1-2 | 80 | 390 | 1050 |  | 80 | 70 | 690 |  |
| CN(C)CCn1nc2c3c(c(NCCc4c[nH]cn4)ccc31)C(=O)c1ccncc1-2 | 3020 | 1650 | 4810 |  | 1330 |  |  |  |
| CN(C)CCn1nc2c3c(c(NCC/C=C/CCN4CC4)ccc31)C(=O)c1ccncc1-2 | 690 | 3220 | 2780 |  | 720 | 1220 | 2990 | Activity [16]: Active |

Continued, in another order:

| EC50 (NCI-H460 [2]) [nM] | EC50 (SK-OV-3 [3]) [nM] | Compound | EC50 [1] [nM] | Activity (DNA) | EC50 [4] [nM] | EC50 [5] [nM] | EC50 (SF-268 [6]) [nM] | also measured |
| --- | --- | --- | --- | --- | --- | --- | --- | --- |
| 1320 | 1520 | CN(C)CCn1nc2c3c(c(NCCc4c[nH]c5ccccc45)ccc31)C(=O)c1ccncc1-2 | 1510 | inactive | 1330 |  |  |  |
| 1070 |  | CN(C)CCn1nc2c3c(c(NCCCCOS(C)(=O)=O)ccc31)C(=O)c1ccncc1-2 |  |  | 1180 | 3170 |  | inhibition at 3.16 µM (SF-268 [8]): < 30%; inhibition at 3.16 µM (SK-OV-3 [9]): < 30%; inhibition at 3.16 µM [12]: < 30% |
| 770 | 2080 | CN(C)CCn1nc2c3c(c(N(C)C)ccc31)C(=O)c1ccncc1-2 | 3060 | Active | 2630 | 2190 | 1340 |  |
| 310 | 700 | CN(C)CCSCCNc1ccc2c3c(nn2CCN(C)C)-c2cnccc2C(=O)c13 | 1790 |  | 920 | 750 | 2370 |  |
| 411 | 730 | CN(C)CCn1nc2c3c(c(NCCC#CCCOS(C)(=O)=O)ccc31)C(=O)c1ccncc1-2 | 980 |  | 470 | 390 | 750 |  |
| 2180 | 5380 | CN(C)CCn1nc2c3c(c(NCC/C=C\CCOS(C)(=O)=O)ccc31)C(=O)c1ccncc1-2 | 2610 |  | 630 | 750 | 3070 |  |
| 820 | 3610 | CN(C)CCn1nc2c3c(c(NCCCCCCOS(C)(=O)=O)ccc31)C(=O)c1ccncc1-2 | 1930 |  | 510 | 1670 | 1370 |  |
| 150 | 400 | CN(C)CCn1nc2c3c(c(NCCSCCO)ccc31)C(=O)c1ccncc1-2 | 1060 | Active | 550 | 960 | 660 |  |
| 990 | 1410 | CN(C)CCn1nc2c3c(c(NCCc4ccccn4)ccc31)C(=O)c1ccncc1-2 | 3770 |  | 2680 |  |  |  |
| 160 | 360 | CN(C)CCn1nc2c3c(c(NCCC4CCCN4C)ccc31)C(=O)c1ccncc1-2 (stereo unspecified) | 460 | Active | 370 |  |  |  |
| 680 | 1210 | CN(C)CCn1nc2c3c(c(NCCC#CCCO)ccc31)C(=O)c1ccncc1-2 | 3230 | Active | 1630 | 1390 | 3450 |  |
